≈ marks a conversion by molar mass, not a printed value.
Legend:
Bacteroides fragilis = experiment: In vitro antimicrobial activity against Bacteroides fragilis ATCC 25285; type: functional
Method in brief: (§1)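 Anaerobe MIC by broth microdilution in Wilkins-Chalgren broth; inoculum 5 × 10^5 cfu/mL; 37 °C.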

Candida albicans [1] = experiment: In vitro antimicrobial activity against Candida albicans L145; type: functional
Method in brief: (§2)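 Candida: broth microdilution MIC in phosphate-buffered Yeast Nitrogen Base broth with glucose (1% w/v) and L-asparagine (0.15% w/v); inoculum about 10^4 cfu/mL; 37 °C, 20–24 h.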

Enterococcus faecalis = experiment: In vitro antimicrobial activity against Enterococcus faecalis ATCC 7080; type: functional
Method in brief: (§3)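 Broth microdilution MIC in Oxoid Iso-Sensitest broth; inoculum about 10^4 cfu/mL; 37 °C for 20–24 h.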

Escherichia coli = experiment: In vitro antimicrobial activity against Escherichia coli L47; type: functional; method in brief: as §3
Haemophilus influenzae = experiment: In vitro antimicrobial activity against Haemophilus influenza ATCC 19418; type: functional
Method in brief: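 Broth microdilution MIC in Brain Heart Infusion broth plus 1% (v/v) supplement C; inoculum about 10^4 cfu/mL; 37 °C.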

Neisseria gonorrhoeae = experiment: In vitro antimicrobial activity against Neisseria gonorrhoeae L997; type: functional
Method in brief: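 Broth microdilution MIC in GC Base broth plus 1% (v/v) IsoVitaleX; inoculum about 10^4 cfu/mL; 37 °C.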

Pseudomonas aeruginosa = experiment: In vitro antimicrobial activity against Pseudomonas aeruginosa ATCC 10145; type: functional; method in brief: as §3
Cutibacterium acnes = experiment: In vitro antimicrobial activity against Propionibacterium acnes ATCC 6919; type: functional; method in brief: as §1
Staphylococcus aureus [2] = experiment: In vitro antimicrobial activity against Staphylococcus aureus L1 65 30% bovine serum; type: functional
Method in brief: (§4)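 Broth microdilution MIC against S. aureus L165 in Iso-Sensitest broth, 37 °C, 20–24 h.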

Staphylococcus aureus [3] = experiment: In vitro antimicrobial activity against Staphylococcus aureus L165; type: functional; method in brief: as §3
Staphylococcus aureus [4] = experiment: In viro antimicrobial activity against Staphylococcus aureus L165 10 x e+6 cfu/ml; type: functional; method in brief: as §4
[5] = test system: Staphylococcus haemolyticus; experiment: In vitro antimicrobial activity against Staphylococcus haemolyticus L602; type: functional; method in brief: as §3
Streptococcus pneumoniae = experiment: In vitro antimicrobial activity against Streptococcus pneumoniae L44; type: functional
Method in brief: (§5)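 Streptococci: broth microdilution MIC in Todd Hewitt broth; inoculum about 10^4 cfu/mL; 37 °C, 20–24 h.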

Streptococcus pyogenes = experiment: In vitro antimicrobial activity against Streptococcus pyogenes L49; type: functional; method in brief: as §5
Proteus vulgaris = experiment: In vitro antimicrobial activity against Proteus vulgaris ATCC881; type: functional; method in brief: as §3
[6] = test system: Staphylococcus epidermidis; experiment: In vitro antimicrobial activity against Staphylococcus epidermidis ATCC 12228; type: functional; method in brief: as §3
Trichomonas vaginalis [7] = experiment: Antimicrobial activity against Trichomonas vaginalis; type: functional
Method in brief: (§6)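 Broth microdilution in Trichomonas Culture Medium Base plus 10% horse serum; about 10^5 cells/mL; 48 h at 37 °C under N2-CO2-H2; MIC read by microscopy for viable (motile) protozoa.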

Staphylococcus aureus [8] = experiment: In vitro antimicrobial activity against Staphylococcus aureus L165 30% bovine serum; type: functional; method in brief: as §4
Trichophyton benhamiae = experiment: In vitro antimicrobial activity against Trichophyton mentagrophytes L364; type: functional, Arthroderma benhamiae
Method in brief: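 Broth microdilution MIC in YM broth; inoculum 1% (v/v) suspension of mycelia and conidia; 30 °C for 72 h.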

Candida albicans [9] = experiment: Candida albicans L145; type: functional; method in brief: as §2
Candida [10] = experiment: Minimum inhibition concentration for 50% inhibition against Candida species; type: functional; method in brief: as §2
Candida [11] = experiment: Minimum inhibition concentration for 90% inhibition against Candida species; type: functional; method in brief: as §2
Candida albicans [12] = experiment: In vitro antimicrobial activity against Candida albicans(24); type: functional; method in brief: as §2
Gardnerella vaginalis [13] = experiment: In vitro antimicrobial activity against Gardnerella vaginalis (MIC50); type: functional
Method in brief: (§7)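 Agar dilution MIC in Casman medium with 5% (v/v) whole and 0.15% (v/v) lysed rabbit blood; inoculum about 10^5 cfu; 48 h at 37 °C under N2-CO2-H2 (80:10:10).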

Gardnerella vaginalis [14] = experiment: In vitro antimicrobial activity against Gardnerella vaginalis (MIC90); type: functional; method in brief: as §7
Staphylococcus aureus [15] = experiment: In viro antimicrobial activity against Staphylococcus aureus L16510 x e+6 cfu/ml; type: functional; method in brief: as §4
Candida tropicalis = experiment: In vitro antimicrobial activity against Candida tropicalis (2); type: functional; method in brief: as §2
Nakaseomyces glabratus = experiment: In vitro antimicrobial activity against Candida glabrata (1)1; type: functional; method in brief: as §2
Candida albicans [16] = experiment: In vitro antimicrobial activity against Candida albicans (24); type: functional; method in brief: as §2
Trichomonas vaginalis [17] = experiment: In vitro antimicrobial activity against Trichomonas vaginalis; type: functional; method in brief: as §6

MIC (Bacteroides fragilis) [µg/mL]	MIC (Candida albicans [1]) [µg/mL]	MIC (Enterococcus faecalis) [µg/mL]	MIC (Escherichia coli) [µg/mL]	MIC (Haemophilus influenzae) [µg/mL]	MIC (Neisseria gonorrhoeae) [µg/mL]	MIC (Pseudomonas aeruginosa) [µg/mL]	MIC (Cutibacterium acnes) [µg/mL]	MIC (Staphylococcus aureus [2]) [µg/mL]	MIC (Staphylococcus aureus [3]) [µg/mL]	MIC (Staphylococcus aureus [4]) [µg/mL]	MIC (Streptococcus pneumoniae) [µg/mL]	MIC (Streptococcus pyogenes) [µg/mL]	MIC (Proteus vulgaris) [µg/mL]	MIC [6] [µg/mL]	Compound	MIC [5] [µg/mL]	other results
0.5 (≈ 0.889 µM)	> 128	0.13 (≈ 0.231 µM)	> 128	0.13 (≈ 0.231 µM)	0.06 (≈ 0.107 µM)	> 128	0.016 (≈ 0.0284 µM)	2 (≈ 3.56 µM)	0.13 (≈ 0.231 µM)	0.13 (≈ 0.231 µM)	0.03 (≈ 0.0533 µM)	0.13 (≈ 0.231 µM)	> 128	0.13 (≈ 0.231 µM)	COC(=O)c1cc2cc3c(c(O)c2c(=O)o1)OC1(CC2=C(O1)C(=O)c1c(O)c(NCC#N)cc(O)c1C2=O)CC3O (stereo unspecified)	0.13 (≈ 0.231 µM)	–
–	–	–	–	–	–	–	–	–	–	–	–	–	–	–	Cc1ncc([N+](=O)[O-])n1CCO [METRONIDAZOLE]	–	MIC (Trichomonas vaginalis [7]): 0.25 µg/mL (≈ 1.46 µM)
0.5 (≈ 0.841 µM)	64 (≈ 108 µM)	–	16 (≈ 26.9 µM)	–	–	128 (≈ 215 µM)	0.06 (≈ 0.101 µM)	–	0.13 (≈ 0.219 µM)	0.13 (≈ 0.219 µM)	0.06 (≈ 0.101 µM)	–	128 (≈ 215 µM)	–	COC(=O)c1cc2cc3c(c(O)c2c(=O)o1)OC1(CC2=C(O1)C(=O)c1c(O)c(NCCN(C)C)cc(O)c1C2=O)CC3O (stereo unspecified)	0.5 (≈ 0.841 µM)	MIC (Staphylococcus aureus [8]): 0.25 µg/mL (≈ 0.421 µM); MIC (Trichophyton benhamiae): 128 µg/mL (≈ 215 µM)
0.13 (≈ 0.229 µM)	–	0.06 (≈ 0.106 µM)	> 128	0.06 (≈ 0.106 µM)	0.03 (≈ 0.0529 µM)	> 128	0.004 (≈ 0.00705 µM)	1 (≈ 1.76 µM)	0.06 (≈ 0.106 µM)	0.13 (≈ 0.229 µM)	0.016 (≈ 0.0282 µM)	0.03 (≈ 0.0529 µM)	> 128	0.06 (≈ 0.106 µM)	COC(=O)c1cc2cc3c(c(O)c2c(=O)o1)OC1(CC2=C(O1)C(=O)c1c(O)c(NCCO)cc(O)c1C2=O)CC3O (stereo unspecified)	0.13 (≈ 0.229 µM)	MIC (Candida albicans [9]): > 128 µg/mL
–	> 128	4 (≈ 6.52 µM)	> 128	2 (≈ 3.26 µM)	0.25 (≈ 0.407 µM)	> 128	–	–	0.5 (≈ 0.815 µM)	1 (≈ 1.63 µM)	0.06 (≈ 0.0978 µM)	1 (≈ 1.63 µM)	> 128	0.13 (≈ 0.212 µM)	COC(=O)c1cc2cc3c(c(O)c2c(=O)o1)OC1(CC2=C(O1)C(=O)c1c(O)c(NCc4ccccc4)cc(O)c1C2=O)CC3O (stereo unspecified)	0.13 (≈ 0.212 µM)	MIC (Staphylococcus aureus [8]): 32 µg/mL (≈ 52.2 µM)
0.25 (≈ 0.464 µM)	1 (≈ 1.86 µM)	0.06 (≈ 0.111 µM)	8 (≈ 14.9 µM)	0.03 (≈ 0.0557 µM)	0.06 (≈ 0.111 µM)	> 128	0.03 (≈ 0.0557 µM)	8 (≈ 14.9 µM)	0.03 (≈ 0.0557 µM)	–	0.06 (≈ 0.111 µM)	0.25 (≈ 0.464 µM)	32 (≈ 59.4 µM)	0.03 (≈ 0.0557 µM)	COC(=O)c1cc2cc3c(c(O)c2c(=O)o1)OC1(Cc2c(O)c4c(c(O)c2O1)C(=O)C(OC)=CC4=O)CC3O (stereo unspecified)	0.03 (≈ 0.0557 µM)	MIC50 (Candida [10]): 1 µg/mL (≈ 1.86 µM); MIC90 (Candida [11]): 2 µg/mL (≈ 3.71 µM); MIC (Candida albicans [12]): 0.25 µg/mL (≈ 0.464 µM); MIC50 (Gardnerella vaginalis [13]): 8 µg/mL (≈ 14.9 µM); MIC90 (Gardnerella vaginalis [14]): 8 µg/mL (≈ 14.9 µM); MIC (Staphylococcus aureus [15]): 0.06 µg/mL (≈ 0.111 µM); MIC (Trichomonas vaginalis [7]): 8 µg/mL (≈ 14.9 µM); MIC (Candida tropicalis): 128 µg/mL (≈ 238 µM)
0.03 (≈ 0.0558 µM)	2 (≈ 3.72 µM)	0.03 (≈ 0.0558 µM)	> 128	0.13 (≈ 0.242 µM)	0.06 (≈ 0.112 µM)	> 128	0.008 (≈ 0.0149 µM)	0.25 (≈ 0.465 µM)	0.016 (≈ 0.0298 µM)	0.06 (≈ 0.112 µM)	0.016 (≈ 0.0298 µM)	0.03 (≈ 0.0558 µM)	> 128	0.008 (≈ 0.0149 µM)	CNc1cc(O)c2c(c1O)C(=O)C1=C(CC3(CC(O)c4cc5cc(C(=O)OC)oc(=O)c5c(O)c4O3)O1)C2=O (stereo unspecified)	0.016 (≈ 0.0298 µM)	MIC (Nakaseomyces glabratus): 128 µg/mL (≈ 238 µM); MIC (Candida albicans [16]): 0.25 µg/mL (≈ 0.465 µM); MIC50 (Candida [10]): 2 µg/mL (≈ 3.72 µM); MIC90 (Candida [11]): 2 µg/mL (≈ 3.72 µM); MIC50 (Gardnerella vaginalis [13]): 1 µg/mL (≈ 1.86 µM); MIC90 (Gardnerella vaginalis [14]): 2 µg/mL (≈ 3.72 µM); MIC (Trichomonas vaginalis [17]): 1 µg/mL (≈ 1.86 µM); MIC (Candida tropicalis): 64 µg/mL (≈ 119 µM)

From ChEMBL document CHEMBL1130340, “Semisynthetic derivatives of purpuromycin as potential topical agents for vaginal infections” (1997)
